Experimental findings from ChEMBL document CHEMBL4414559, “Proanthocyanidin Dimers and Trimers from Vitis vinifera Provide Diverse Structural Motifs for the Evaluation of Dentin Biomodification” (J Nat Prod, 2019) are described below.

Broadly, the inhibition is the change of the read-out against control, counted positive when it falls.

Data set [1] relates to Dentine. Description: Induction of elasticity in human molar dentin at 3.5 mg after 1 hr by flexural assay. In kind it is functional, tissue-based. In a few lines: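 Read-out is modulus of elasticity (MPa), measured mechanically on the dentin. This avoids colorimetric, fluorescence or UV detection.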
Data set [2] in a line: Stability in human molar dentin at 3.5 mg after 1 hr by flexural assay. In kind it is ADME, tissue-based, Dentine. The settings on record: in vitro.
Data set [3] has as its system Dentine. Description: Induction of modification in human molar dentin assessed as sum of percentage of apparent modulus elasticity and percentage of collagen remaining after […] at 3.5 mg. In kind it is functional, tissue-based.
In data set [4] the test system is Dentine. Description: Induction of elasticity in human molar dentin assessed as fold change at 3.5 mg after 1 hr by flexural assay relative to untreated control. In kind it is functional.
A further data set concerns Hathewaya histolytica. Description: Inhibition of Clostridium histolyticum collagenase-induced degradation of human molar dentin assessed as reduction in at 3.5 mg after 1 hr followed by collagenase treatment and measured after 24 hrs relative to control. The method in brief: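 Resistance to proteolytic biodegradation is measured gravimetrically as percent mass gain or loss of the dentin. This avoids colorimetric, fluorescence or UV detection.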

Activity calls are given as the source filed them. No cut-off for these calls is given here.

Take `Oc1cc(O)c2c(c1)O[C@H](c1ccc(O)c(O)c1)[C@H](O)[C@H]2c1c(O)cc(O)c2c1O[C@@H](c1ccc(O)c(O)c1)[C@H](O)C2`: the outcome in the data set on Dentine [1] was inactive. Moreover, the Stability entry in data set [2] is “Stable”.

`Oc1cc(O)c2c(c1)O[C@H](c1ccc(O)c(O)c1)[C@H](O)[C@H]2c1c(O)cc(O)c2c1O[C@H](c1ccc(O)c(O)c1)[C@H](O)[C@H]2c1c(O)cc(O)c2c1O[C@@H](c1ccc(O)c(O)c1)[C@H](O)C2`: the result in the data set on Dentine [3] was Active. For the same compound, the “fold change (FC)” value in the data set on Dentine [4] stood at 5.5. Besides, the inhibition in the data set on Hathewaya histolytica lay within 70 to 80%. Also, the Stability result in data set [2] was “Stable”.

As to `Oc1cc(O)c2c(c1)O[C@H](c1ccc(O)c(O)c1)[C@H](O)[C@H]2c1c(O)cc(O)c2c1O[C@H](c1ccc(O)c(O)c1)[C@@H](O)C2` [PROCYANIDIN B1], the outcome with Dentine [1] was inactive. In addition, the Stability result in data set [2] was “Stable”.

Turning to `Oc1cc(O)c2c(c1)O[C@H](c1ccc(O)c(O)c1)[C@H](O)[C@H]2c1c(O)cc(O)c2c1O[C@H](c1ccc(O)c(O)c1)[C@H](O)C2` [PROCYANIDIN B2], in the data set on Dentine [3], the outcome was Active. Also, the outcome in the data set with Dentine [1] was inactive. In addition, the Stability result in data set [2] is reported as “Stable”.

As for `Oc1cc(O)c2c(c1)O[C@H](c1ccc(O)c(O)c1)[C@H](O)[C@H]2c1c(O)cc(O)c2c1O[C@@H](c1ccc(O)c(O)c1)[C@@H](O)C2`, the result with Dentine [3] was Active. For the same compound, the result in the data set with Dentine [1] was inactive. Besides, the Stability entry in data set [2] is “Stable”.

As for `Oc1cc(O)c2c(c1)O[C@@H](c1ccc(O)c(O)c1)[C@H](O)[C@H]2c1c(O)cc(O)c2c1O[C@H](c1ccc(O)c(O)c1)[C@H](O)C2`, in the data set with Dentine [3], the outcome was Active. Also, the result with Dentine [1] was inactive. Also, the Stability result in data set [2] is reported as “Stable”.

In the case of `Oc1cc(O)c2c(c1)O[C@H](c1ccc(O)c(O)c1)[C@H](O)[C@H]2c1c(O)cc(O)c2c1O[C@H](c1ccc(O)c(O)c1)[C@H](O)[C@H]2c1c(O)cc(O)c2c1O[C@H](c1ccc(O)c(O)c1)[C@@H](O)C2`, in the data set with Dentine [3], the result was Active. In addition, in the data set on Dentine [4], the “fold change (FC)” value worked out at 5. The inhibition in the data set with Hathewaya histolytica was in the range of 70 to 80%. In addition, the Stability result in data set [2] was “Stable”.

For `Oc1cc(O)c2c(c1)O[C@@H](c1ccc(O)c(O)c1)[C@H](O)[C@H]2c1c(O)cc(O)c2c1O[C@H](c1ccc(O)c(O)c1)[C@@H](O)C2`, the outcome in the data set with Dentine [3] was Active. Also, the outcome with Dentine [1] was inactive. Further, the Stability entry in data set [2] is listed as “Stable”.

`Oc1cc(O)c2c(c1)O[C@H](c1ccc(O)c(O)c1)[C@@H](O)[C@@H]2c1c(O)cc(O)c2c1O[C@H](c1ccc(O)c(O)c1)[C@@H](O)C2`: in the data set on Dentine [1], the result was inactive. The Stability entry in data set [2] was “Stable”.
